Assays:
Parameters in all cases: dose 500 mg/kg
[1] = test system: Mus musculus; assay: Effect on Ugt1a6b gene expression in male PXR-humanized mouse liver at 500 mg/kg for 7 to 14 days dosed through vitamin E-deficient base diet by qPCR method; type: ADME, organism-based; conditions: in vivo, po
Method in brief: (§1)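 Male mice on vitamin E deficient diet, switched at eight weeks to the same diet with 500 mg/kg DL-α-tocopheryl acetate (controls kept deficient); killed at nine or 10 weeks, livers flash frozen. Hepatic mRNA by SYBR Green qPCR with 25 ng cDNA and 150 nM primers, triplicate reactions; comparative threshold cycle method against β-actin, fold change versus deficient diet; mean ± SEM, two-tailed t-test.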

[2] = test system: Mus musculus; assay: Induction of Cyp4f14 gene expression in wild type mouse liver at 500 mg/kg for 7 to 14 days dosed through vitamin E-deficient base diet by qPCR method; type: ADME, organism-based; conditions: in vivo, po
Method in brief: (§2)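 Male mice (wild-type, Pxr-null, hPXR; NCI-bred) on vitamin E-deficient diet from 3 weeks of age; at 8 weeks half switched to same base diet supplemented with 500 mg/kg DL-α-tocopheryl acetate, rest kept deficient. Livers harvested at 9 and 10 weeks. qPCR: 25 ng cDNA, 150 nM each primer, SYBR Green, triplicate; comparative Ct vs β-actin; fold change enriched vs deficient diet; mean ± SEM, two-tailed unpaired t-test.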

[3] = test system: Mus musculus; assay: Effect on Ugt1a9 gene expression in male PXR null mouse liver at 500 mg/kg for 7 to 14 days dosed through vitamin E-deficient base diet by qPCR method; type: ADME, organism-based; conditions: in vivo, po; method in brief: as §1
[4] = test system: Mus musculus; assay: Effect on Ugt1a1 gene expression in male PXR-humanized mouse liver at 500 mg/kg for 7 to 14 days dosed through vitamin E-deficient base diet by qPCR method; type: ADME, organism-based; conditions: in vivo, po; method in brief: as §1
[5] = test system: Mus musculus; assay: Reduction in Cyp4a10 gene expression in PXR-humanized mouse liver at 500 mg/kg for 7 to 14 days dosed through vitamin E-deficient base diet by qPCR method; type: ADME, organism-based; conditions: in vivo, po; method in brief: as §2
[6] = test system: Mus musculus; assay: Induction of Cyp4f15 gene expression in male PXR-humanized mouse liver at 500 mg/kg for 7 to 14 days dosed through vitamin E-deficient base diet by qPCR method; type: ADME, organism-based; conditions: in vivo, po; method in brief: as §2
[7] = test system: Mus musculus; assay: Induction of Cyp4f13 gene expression in male PXR null mouse liver at 500 mg/kg for 7 to 14 days dosed through vitamin E-deficient base diet by qPCR method; type: ADME, organism-based; conditions: in vivo, po; method in brief: as §2
[8] = test system: Mus musculus; assay: Induction of Cyp4f18 gene expression in male PXR null mouse liver at 500 mg/kg for 7 to 14 days dosed through vitamin E-deficient base diet by qPCR method; type: ADME, organism-based; conditions: in vivo, po; method in brief: as §2
[9] = test system: Mus musculus; assay: Effect on Ugt1a10 gene expression in male PXR null mouse liver at 500 mg/kg for 7 to 14 days dosed through vitamin E-deficient base diet by qPCR method; type: ADME, organism-based; conditions: in vivo, po; method in brief: as §1
[10] = test system: Mus musculus; assay: Induction of Cyp4f15 gene expression in male PXR null mouse liver at 500 mg/kg for 7 to 14 days dosed through vitamin E-deficient base diet by qPCR method; type: ADME, organism-based; conditions: in vivo, po; method in brief: as §2
[11] = test system: Mus musculus; assay: Drug metabolism in male PXR null mouse assessed as urinary alpha-carboxymethylbutylhydroxychroman glucuronide level at 500 mg/kg for 7 to 14 days dosed through vitamin E-deficient base diet by UPLC-ESI-QTOFMS method based metabolomics analysis; type: ADME, organism-based, Urine; conditions: in vivo, po
[12] = test system: Mus musculus; assay: Drug metabolism in male wild type mouse assessed as urinary alpha-carboxymethylbutylhydroxychroman glucuronide level at 500 mg/kg for 7 to 14 days dosed through vitamin E-deficient base diet by UPLC-ESI-QTOFMS method based metabolomics analysis; type: ADME, organism-based, Urine; conditions: in vivo, po
[13] = test system: Mus musculus; assay: Effect on Ugt2b34 gene expression in male PXR-humanized mouse liver at 500 mg/kg for 7 to 14 days dosed through vitamin E-deficient base diet by qPCR method; type: ADME, organism-based; conditions: in vivo, po; method in brief: as §1
[14] = test system: Mus musculus; assay: Effect on Ugt1a10 gene expression in male PXR-humanized mouse liver at 500 mg/kg for 7 to 14 days dosed through vitamin E-deficient base diet by qPCR method; type: ADME, organism-based; conditions: in vivo, po; method in brief: as §1
[15] = test system: Mus musculus; assay: Effect on Ugt1a6a gene expression in male PXR null mouse liver at 500 mg/kg for 7 to 14 days dosed through vitamin E-deficient base diet by qPCR method; type: ADME, organism-based; conditions: in vivo, po; method in brief: as §1
[16] = test system: Mus musculus; assay: Induction of Cyp4f16 gene expression in male PXR-humanized mouse liver at 500 mg/kg for 7 to 14 days dosed through vitamin E-deficient base diet by qPCR method; type: ADME, organism-based; conditions: in vivo, po; method in brief: as §2
[17] = test system: Mus musculus; assay: Induction of Cyp4f18 gene expression in wild type mouse liver at 500 mg/kg for 7 to 14 days dosed through vitamin E-deficient base diet by qPCR method; type: ADME, organism-based; conditions: in vivo, po; method in brief: as §2
[18] = test system: Mus musculus; assay: Effect on Ugt1a1 gene expression in wild type mouse liver at 500 mg/kg for 7 to 14 days dosed through vitamin E-deficient base diet by qPCR method; type: ADME, organism-based; conditions: in vivo, po; method in brief: as §1
[19] = test system: Mus musculus; assay: Drug metabolism in male wild type mouse assessed as urinary alpha-carboxyethylhydroxychroman glycine level at 500 mg/kg for 7 to 14 days dosed through vitamin E-deficient base diet by UPLC-ESI-QTOFMS method based metabolomics analysis; type: ADME, organism-based, Urine; conditions: in vivo, po
[20] = test system: Mus musculus; assay: Effect on Ugt1a6a gene expression in male PXR-humanized mouse liver at 500 mg/kg for 7 to 14 days dosed through vitamin E-deficient base diet by qPCR method; type: ADME, organism-based; conditions: in vivo, po; method in brief: as §1
[21] = test system: Mus musculus; assay: Induction of Cyp4f16 gene expression in male PXR null mouse liver at 500 mg/kg for 7 to 14 days dosed through vitamin E-deficient base diet by qPCR method; type: ADME, organism-based; conditions: in vivo, po; method in brief: as §2
[22] = test system: Mus musculus; assay: Effect on Ugt2b34 gene expression in wild type mouse liver at 500 mg/kg for 7 to 14 days dosed through vitamin E-deficient base diet by qPCR method; type: ADME, organism-based; conditions: in vivo, po; method in brief: as §1
[23] = test system: Mus musculus; assay: Effect on Ugt1a10 gene expression in wild type mouse liver at 500 mg/kg for 7 to 14 days dosed through vitamin E-deficient base diet by qPCR method; type: ADME, organism-based; conditions: in vivo, po; method in brief: as §1
[24] = test system: Mus musculus; assay: Effect on Ugt1a9 gene expression in wild type mouse liver at 500 mg/kg for 7 to 14 days dosed through vitamin E-deficient base diet by qPCR method; type: ADME, organism-based; conditions: in vivo, po; method in brief: as §1
[25] = test system: Mus musculus; assay: Effect on Ugt1a7c gene expression in wild type mouse liver at 500 mg/kg for 7 to 14 days dosed through vitamin E-deficient base diet by qPCR method; type: ADME, organism-based; conditions: in vivo, po; method in brief: as §1
[26] = test system: Mus musculus; assay: Effect on Ugt1a7c gene expression in male PXR null mouse liver at 500 mg/kg for 7 to 14 days dosed through vitamin E-deficient base diet by qPCR method; type: ADME, organism-based; conditions: in vivo, po; method in brief: as §1
[27] = test system: Mus musculus; assay: Effect on Ugt2b5 gene expression in male PXR null mouse liver at 500 mg/kg for 7 to 14 days dosed through vitamin E-deficient base diet by qPCR method; type: ADME, organism-based; conditions: in vivo, po; method in brief: as §1
[28] = test system: Mus musculus; assay: Induction of Cyp4f18 gene expression in male PXR-humanized mouse liver at 500 mg/kg for 7 to 14 days dosed through vitamin E-deficient base diet by qPCR method; type: ADME, organism-based; conditions: in vivo, po; method in brief: as §2
[29] = test system: Mus musculus; assay: Induction of Cyp2c39 gene expression in male PXR null mouse liver at 500 mg/kg for 7 to 14 days dosed through vitamin E-deficient base diet by qPCR method; type: ADME, organism-based; conditions: in vivo, po; method in brief: as §1
[30] = test system: Cyp2b10; assay: Induction of Cyp2b10 gene expression in wild type mouse liver at 500 mg/kg for 7 to 14 days dosed through vitamin E-deficient base diet by qPCR method; type: ADME, organism-based; conditions: po, read-out: FC; method in brief: as §1

## CC(=O)Oc1c(C)c(C)c2c(c1C)CCC(C)(CCCC(C)CCCC(C)CCCC(C)C)O2 (racemic) [alpha-TOCHOPHERYL ACETATE]
[1]
  Activity: Not Active
[2]
  Activity: Not Active
[3]
  Activity: Not Active
[4]
  Activity: Not Active
[5]
  fold change (FC): 2.4
[6]
  Activity: Not Active
[7]
  Activity: Not Active
[8]
  Activity: Not Active
[9]
  Activity: Not Active
[10]
  Activity: Not Active
[11]
  Drug metabolism: metabolite_detected
[12]
  Drug metabolism: metabolite_detected
[13]
  Activity: Not Active
[14]
  Activity: Not Active
[15]
  Activity: Not Active
[16]
  Activity: Not Active
[17]
  Activity: Not Active
[18]
  Activity: Not Active
[19]
  Drug metabolism: metabolite_detected
[20]
  Activity: Not Active
[21]
  Activity: Not Active
[22]
  Activity: Not Active
[23]
  Activity: Not Active
[24]
  Activity: Not Active
[25]
  Activity: Not Active
[26]
  Activity: Not Active
[27]
  Activity: Not Active
[28]
  Activity: Not Active
[29]
  Activity: Not Active
[30]
  fold induction: 7.3

Source: ChEMBL document CHEMBL3526106, “Cytochrome P450 regulation by α-tocopherol in Pxr-null and PXR-humanized mice” (Drug Metab Dispos, 2013)
